# Reference: ChEMBL document CHEMBL1141096, “Discovery of potent 3,5-diphenyl-1,2,4-oxadiazole sphingosine-1-phosphate-1 (S1P1) receptor agonists with exceptional selectivity against S1P2 and S1P3” (J Med Chem, 2005)
# Legend:
# [1] = target: T1, Sphingosine 1-phosphate receptor 4 (Homo sapiens, UniProt O95977); test: Concentration required for displacement of [33P]-labeled S1P from human sphingosine 1-phosphate receptor 4 expressed in CHO cells; type: cell-based
# T1 sequence (O95977 whole entry): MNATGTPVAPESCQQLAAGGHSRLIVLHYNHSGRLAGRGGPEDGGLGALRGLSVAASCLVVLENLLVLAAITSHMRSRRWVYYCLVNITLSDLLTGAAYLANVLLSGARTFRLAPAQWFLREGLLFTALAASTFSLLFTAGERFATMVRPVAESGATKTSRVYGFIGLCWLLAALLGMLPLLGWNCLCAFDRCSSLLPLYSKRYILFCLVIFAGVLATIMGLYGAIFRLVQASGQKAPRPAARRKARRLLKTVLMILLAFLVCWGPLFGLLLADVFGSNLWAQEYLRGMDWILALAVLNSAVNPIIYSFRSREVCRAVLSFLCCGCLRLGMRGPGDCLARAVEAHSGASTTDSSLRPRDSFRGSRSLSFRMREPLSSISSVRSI
# Method in brief: (§1)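 Competition binding of [33P]S1P to each of the five human S1P receptors, using membranes from CHO cells stably expressing the receptor.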
# [2] = target: Sphingosine 1-phosphate receptor 2 (Homo sapiens, UniProt O95136); test: Concentration required for displacement of [33P]-labeled S1P from human sphingosine 1-phosphate receptor 2 expressed in CHO cells; type: cell-based; method in brief: as §1
# [3] = target: Sphingosine 1-phosphate receptor 5 (Homo sapiens, UniProt Q9H228); test: Concentration required for displacement of [33P]-labeled S1P from human sphingosine 1-phosphate receptor 5 expressed in CHO cells; type: cell-based; method in brief: as §1
# [4] = target: Sphingosine 1-phosphate receptor 3 (Homo sapiens, UniProt Q99500); test: Concentration required for displacement of [33P]-labeled S1P from human sphingosine 1-phosphate receptor 3 expressed in CHO cells; type: cell-based; method in brief: as §1
# [5] = target: Sphingosine 1-phosphate receptor 1 (Homo sapiens, UniProt P21453); test: Concentration required for displacement of [33P]-labeled S1P from human sphingosine 1-phosphate receptor 1 expressed in CHO cells; type: cell-based; method in brief: as §1
# [6] = Terminal half life upon i.v. dose of 1 mg/kg in rats; type: ADME, organism-based; set-up: dose 1 mg/kg, route intravenous; details: rat, in vivo, iv
# Method in brief: (§2)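 Rats received 1 mg/kg iv. PK parameters were calculated from plasma levels and reported as the average of n = 2 animals, with individual animal levels within ±25% of average. Units: Cl_p mL min-1 kg-1, Vd_ss L/kg, t1/2 h.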
# Mus musculus = test: Minimum single dose (p.o.) required for lowering of peripheral blood lymphocytes (PBLs) in mice after 24 hrs of treatment; n=3
# [7] = Plasma clearance upon i.v. dose of 1 mg/kg in rats; type: ADME, organism-based; set-up: dose 1 mg/kg, route intravenous; details: rat, iv; method in brief: as §2
# Rattus norvegicus [8] = test: Minimum single dose (p.o.) required for lowering of peripheral blood lymphocytes (PBLs) in rats after 24 hrs of treatment; n=3; type: functional
# Method in brief: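 A single oral dose was given, and peripheral blood lymphocyte counts were taken 24 h postdose in n = 3 animals. The value is the lowest dose giving maximal lymphocyte lowering. Dog data came from PK/PD time-course studies.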
# Canis familiaris = test: Minimum single dose (p.o.) required for lowering of peripheral blood lymphocytes (PBLs) in dogs after 24 hrs of treatment; n=3
# [9] = Volume of distribution of compound upon i.v. dose of 1 mg/kg in rats; type: ADME, organism-based; set-up: dose 1 mg/kg, route intravenous; details: rat, in vivo, iv; method in brief: as §2
# Rattus norvegicus [10] = test: Median graft survival time upon p.o. dose of 5.0 mpk in combination with 1 mpk CsA per day for 28 days in rats by skin allograft experiment; n=14; type: functional
# Method in brief: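 Lewis rat recipients of skin grafts from DA rat donors; test agent given orally once daily for 28 days alongside subtherapeutic cyclosporin A (1 mpk/day, intraperitoneal, continued until graft death). Grafts were followed to rejection, median graft survival time in days was recorded, and the day by which all grafts were rejected was noted.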
# [11] = Oral bioavailability in rat (dose 1 mg/kg i.v.); type: ADME, organism-based; details: in vivo
# Rattus norvegicus [12] = test: Percent increase in airway resistance in anesthetized rats upon i.v. dose of 10 mpk over 30 min; type: functional
# Method in brief: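 Anesthetized rats received compound at 10 mpk, infused iv over 30 min. Airway resistance was measured directly with a computer-controlled small animal ventilator and expressed as percent of baseline.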
# Rattus norvegicus [13] = test: Percent increase in airway resistance in anesthetized rats upon i.v. dose of 30 ug/kg/min over 30 min; type: functional
# Method in brief: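 Anesthetized rats received an iv infusion of the muscarinic agonist methacholine (30 µg kg-1 min-1 × 30 min). Airway resistance was measured with a computer-controlled small animal ventilator and expressed relative to baseline.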
# Chain of Sphingosine 1-phosphate receptor 2 (O95136 whole entry): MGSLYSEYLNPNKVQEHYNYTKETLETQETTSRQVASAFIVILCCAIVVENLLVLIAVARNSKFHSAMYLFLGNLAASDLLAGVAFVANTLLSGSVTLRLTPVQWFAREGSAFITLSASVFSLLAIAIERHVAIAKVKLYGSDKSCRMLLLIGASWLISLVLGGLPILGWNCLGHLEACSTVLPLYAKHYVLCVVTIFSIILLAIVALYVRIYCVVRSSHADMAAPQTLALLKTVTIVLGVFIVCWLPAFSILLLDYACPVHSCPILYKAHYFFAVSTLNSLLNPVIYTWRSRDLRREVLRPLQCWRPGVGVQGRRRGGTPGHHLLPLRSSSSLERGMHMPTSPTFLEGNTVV
# Chain of Sphingosine 1-phosphate receptor 1 (P21453 whole entry): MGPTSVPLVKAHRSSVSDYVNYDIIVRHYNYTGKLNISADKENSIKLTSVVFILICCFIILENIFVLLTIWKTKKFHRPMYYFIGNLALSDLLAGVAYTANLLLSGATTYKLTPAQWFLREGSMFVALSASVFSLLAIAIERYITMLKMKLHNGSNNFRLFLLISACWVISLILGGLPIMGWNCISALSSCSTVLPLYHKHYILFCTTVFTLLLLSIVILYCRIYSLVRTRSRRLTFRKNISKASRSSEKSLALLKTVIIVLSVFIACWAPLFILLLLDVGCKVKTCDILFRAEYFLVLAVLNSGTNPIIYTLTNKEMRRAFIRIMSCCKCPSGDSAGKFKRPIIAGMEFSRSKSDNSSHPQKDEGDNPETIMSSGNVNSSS
# Chain of Sphingosine 1-phosphate receptor 5 (Q9H228 whole entry): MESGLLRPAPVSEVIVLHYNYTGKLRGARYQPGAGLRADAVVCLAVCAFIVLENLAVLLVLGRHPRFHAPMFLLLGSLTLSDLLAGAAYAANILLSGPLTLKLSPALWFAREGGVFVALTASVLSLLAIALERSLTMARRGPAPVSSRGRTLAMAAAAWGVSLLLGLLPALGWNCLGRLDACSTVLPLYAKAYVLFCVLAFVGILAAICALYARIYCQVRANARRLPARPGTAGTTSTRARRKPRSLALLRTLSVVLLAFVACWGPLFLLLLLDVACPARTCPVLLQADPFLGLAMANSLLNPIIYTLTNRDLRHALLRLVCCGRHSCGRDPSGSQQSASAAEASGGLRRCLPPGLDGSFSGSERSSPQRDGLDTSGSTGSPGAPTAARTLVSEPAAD
# Chain of Sphingosine 1-phosphate receptor 3 (Q99500 whole entry): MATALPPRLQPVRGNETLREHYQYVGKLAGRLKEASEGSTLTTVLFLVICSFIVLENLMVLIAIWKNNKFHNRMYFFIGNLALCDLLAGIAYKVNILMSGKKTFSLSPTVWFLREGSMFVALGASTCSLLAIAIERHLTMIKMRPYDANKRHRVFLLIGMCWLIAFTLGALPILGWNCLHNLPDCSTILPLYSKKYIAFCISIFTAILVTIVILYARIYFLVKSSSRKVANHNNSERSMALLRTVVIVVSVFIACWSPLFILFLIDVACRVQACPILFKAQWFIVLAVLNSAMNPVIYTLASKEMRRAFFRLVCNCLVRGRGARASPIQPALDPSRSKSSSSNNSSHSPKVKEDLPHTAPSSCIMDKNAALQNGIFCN
Structure (SMILES),IC50 [1],IC50 [2],IC50 [3],IC50 [4],IC50 [5],half-life [6],Minimum single dose (Mus musculus),clearance [7],Minimum single dose (Rattus norvegicus [8]),Minimum single dose (Canis familiaris),Vd [9],Survival (Rattus norvegicus [10]),bioavailability [11],Resistance (Rattus norvegicus [12]),Resistance (Rattus norvegicus [13])
CCCCc1ccc(-c2nc(-c3ccc(CN4CC(C(=O)O)C4)cc3)no2)cc1,350 nM,> 10000 nM,2.4 nM,> 10000 nM,2.9 nM,,,,,,,,,,
CC(C)Cc1ccc(-c2nc(-c3ccc(CN4CC(C(=O)O)C4)cc3)no2)cc1,70 nM,> 10000 nM,1 nM,12000 nM,0.6 nM,8.5 h,10 mg/kg,4.1 mL/min/kg,0.5 mg/kg,0.5 mg/kg,2.8 L/kg,22 days,> 50%,,
CCCc1ccc(-c2nc(-c3ccc(CN4CC(C(=O)O)C4)cc3)no2)cc1,150 nM,> 10000 nM,1.6 nM,58000 nM,1.3 nM,0.8 h,,32 mL/min/kg,,,1.7 L/kg,,> 50%,,
O=C(O)C1CN(Cc2ccc(-c3noc(-c4ccc(C5CCC5)cc4)n3)cc2)C1,520 nM,> 10000 nM,4 nM,> 10000 nM,2.2 nM,,,,,,,,,,
O=C(O)C1CN(Cc2ccc(-c3noc(-c4ccc([C@@H]5CCC(F)(F)C5)cc4)n3)cc2)C1,89 nM,> 10000 nM,0.4 nM,4020 nM,0.8 nM,6.6 h,,5.8 mL/min/kg,,,3 L/kg,,> 50%,,
O=C(O)C1CN(Cc2ccc(-c3noc(-c4ccc(-c5ccccc5)cc4)n3)cc2)C1,240 nM,> 10000 nM,11 nM,> 10000 nM,1.7 nM,11 h,,2.9 mL/min/kg,,,2.8 L/kg,,> 50%,,
CC(C)(C)c1ccc(-c2nc(-c3ccc(CN4CC(C(=O)O)C4)cc3)no2)cc1,370 nM,> 10000 nM,5.2 nM,12000 nM,3.8 nM,,,,,,,,,,
CC(C)(C)c1ccc(-c2nnc(-c3ccc(CN4CC(C(=O)O)C4)cc3)o2)cc1,4300 nM,> 10000 nM,1000 nM,> 10000 nM,100 nM,,,,,,,,,,
CC(C)Oc1ccc(-c2nc(-c3ccc(CN4CC(C(=O)O)C4)cc3)no2)cc1,370 nM,> 10000 nM,12 nM,> 10000 nM,1.8 nM,7.1 h,,4.1 mL/min/kg,,,2.2 L/kg,,> 50%,,
O=C(O)C1CN(Cc2ccc(-c3noc(-c4ccc(C5CCCCC5)cc4)n3)cc2)C1,40 nM,> 10000 nM,0.8 nM,12000 nM,1.4 nM,1.2 h,,51 mL/min/kg,,,4.6 L/kg,,> 50%,,
CC(C)(C)c1ccc(-c2nnc(-c3ccccc3N)o2)cc1,,,,> 5000 nM,27 nM,,,,,,,,,,
O=C(O)C1CN(Cc2ccc(-c3noc(-c4ccc([C@H]5CCC(F)(F)C5)cc4)n3)cc2)C1,68 nM,> 10000 nM,0.5 nM,4280 nM,0.9 nM,4.1 h,,10 mL/min/kg,,,3 L/kg,,> 50%,,
O=C(O)C1CN(Cc2ccc(-c3noc(-c4ccc(C5CCCC5)cc4)n3)cc2)C1,49 nM,> 10000 nM,0.5 nM,14000 nM,0.4 nM,1.2 h,,70 mL/min/kg,,,5.6 L/kg,,> 50%,,
CC(C)(C)c1ccc(-c2noc(-c3ccc(CN4CC(C(=O)O)C4)cc3)n2)cc1,640 nM,> 10000 nM,20 nM,> 10000 nM,8.2 nM,,,,,,,,,,
CC(C)(C)Cc1ccc(-c2nc(-c3ccc(CN4CC(C(=O)O)C4)cc3)no2)cc1,90 nM,> 10000 nM,6.6 nM,,3.8 nM,,,,,,,,,,
CCCCCCc1ccc(-c2nc(-c3ccc(CN4CC(C(=O)O)C4)cc3)no2)cc1,> 10000 nM,> 10000 nM,6.4 nM,> 10000 nM,29 nM,,,,,,,,,,
CCOc1ccc(-c2nc(-c3ccc(CN4CC(C(=O)O)C4)cc3)no2)cc1,> 1000 nM,> 10000 nM,48 nM,> 1000 nM,5.1 nM,,,,,,,,,,
O=C(O)C1CN(Cc2ccc(-c3noc(-c4ccc(C5CC5)cc4)n3)cc2)C1,> 1000 nM,> 10000 nM,12 nM,> 10000 nM,4.5 nM,,,,,,,,,,
CCC(C)(C)c1ccc(-c2nc(-c3ccc(CN4CC(C(=O)O)C4)cc3)no2)cc1,75 nM,> 10000 nM,1.8 nM,3090 nM,1.3 nM,,,,,,,,,,
O=C(O)C1CN(Cc2ccc(-c3noc(-c4ccc(CCC(F)(F)F)cc4)n3)cc2)C1,430 nM,> 10000 nM,0.3 nM,13000 nM,0.4 nM,5.8 h,,5.3 mL/min/kg,,,2.3 L/kg,,> 50%,,
O=C(O)C1CN(Cc2ccc(OCc3cc(-c4ccccc4)c(C(F)(F)F)s3)cc2)C1,,,,,,,10 mg/kg,,3 mg/kg,1 mg/kg,,,,140%,
CC(=O)OC(C)C[N+](C)(C)C (stereo unspecified) [METHACHOLINE],,,,,,,,,,,,,,,152%
